This is an account of results in ChEMBL document CHEMBL3632567, “Selective Allosteric Antagonists for the G Protein-Coupled Receptor GPRC6A Based on the 2-Phenylindole Privileged Structure Scaffold” (J Med Chem, 2015).

A value given as a limit tells only on which side of the number the result lay.

For assay [1], the target named is T1, Extracellular calcium-sensing receptor (Rattus norvegicus, UniProt P48442).
T1 sequence (P48442 whole entry): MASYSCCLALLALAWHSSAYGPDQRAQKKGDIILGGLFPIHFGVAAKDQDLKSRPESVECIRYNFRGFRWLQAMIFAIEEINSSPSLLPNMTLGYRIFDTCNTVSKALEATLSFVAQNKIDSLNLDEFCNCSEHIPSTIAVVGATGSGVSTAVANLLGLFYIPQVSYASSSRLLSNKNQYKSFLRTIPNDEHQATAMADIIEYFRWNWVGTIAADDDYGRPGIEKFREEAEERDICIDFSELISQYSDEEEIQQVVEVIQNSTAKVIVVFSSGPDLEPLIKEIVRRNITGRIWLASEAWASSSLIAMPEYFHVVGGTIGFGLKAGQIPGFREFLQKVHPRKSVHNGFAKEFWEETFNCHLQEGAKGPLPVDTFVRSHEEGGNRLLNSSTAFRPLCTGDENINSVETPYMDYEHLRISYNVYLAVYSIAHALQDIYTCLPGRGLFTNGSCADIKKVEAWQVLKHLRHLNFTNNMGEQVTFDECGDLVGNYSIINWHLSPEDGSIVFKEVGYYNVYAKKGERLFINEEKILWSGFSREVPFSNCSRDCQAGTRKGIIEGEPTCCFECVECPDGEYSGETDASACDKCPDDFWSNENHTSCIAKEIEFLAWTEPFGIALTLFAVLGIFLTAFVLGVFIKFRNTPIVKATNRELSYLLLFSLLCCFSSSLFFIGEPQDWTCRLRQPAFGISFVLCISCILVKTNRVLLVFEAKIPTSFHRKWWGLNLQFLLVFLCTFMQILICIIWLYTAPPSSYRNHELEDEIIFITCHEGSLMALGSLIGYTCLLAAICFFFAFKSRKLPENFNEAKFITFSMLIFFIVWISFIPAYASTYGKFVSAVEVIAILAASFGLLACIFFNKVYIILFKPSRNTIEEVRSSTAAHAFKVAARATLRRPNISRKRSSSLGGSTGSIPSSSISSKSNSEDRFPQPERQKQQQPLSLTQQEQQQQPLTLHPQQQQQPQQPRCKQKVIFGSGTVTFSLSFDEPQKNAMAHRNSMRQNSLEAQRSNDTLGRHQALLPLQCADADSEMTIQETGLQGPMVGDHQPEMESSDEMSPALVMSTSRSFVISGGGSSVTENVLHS
The assay is described as follows: Antagonist activity at rat CaSR expressed in HEK293 cells assessed as inhibition of Ca2+-induced inositol monophosphate accumulation after 30 min by FRET assay.

In assay [2] the target is T2, G-protein coupled receptor family C group 6 member A (Mus musculus, UniProt Q8K4Z6).
T2 sequence (Q8K4Z6 whole entry): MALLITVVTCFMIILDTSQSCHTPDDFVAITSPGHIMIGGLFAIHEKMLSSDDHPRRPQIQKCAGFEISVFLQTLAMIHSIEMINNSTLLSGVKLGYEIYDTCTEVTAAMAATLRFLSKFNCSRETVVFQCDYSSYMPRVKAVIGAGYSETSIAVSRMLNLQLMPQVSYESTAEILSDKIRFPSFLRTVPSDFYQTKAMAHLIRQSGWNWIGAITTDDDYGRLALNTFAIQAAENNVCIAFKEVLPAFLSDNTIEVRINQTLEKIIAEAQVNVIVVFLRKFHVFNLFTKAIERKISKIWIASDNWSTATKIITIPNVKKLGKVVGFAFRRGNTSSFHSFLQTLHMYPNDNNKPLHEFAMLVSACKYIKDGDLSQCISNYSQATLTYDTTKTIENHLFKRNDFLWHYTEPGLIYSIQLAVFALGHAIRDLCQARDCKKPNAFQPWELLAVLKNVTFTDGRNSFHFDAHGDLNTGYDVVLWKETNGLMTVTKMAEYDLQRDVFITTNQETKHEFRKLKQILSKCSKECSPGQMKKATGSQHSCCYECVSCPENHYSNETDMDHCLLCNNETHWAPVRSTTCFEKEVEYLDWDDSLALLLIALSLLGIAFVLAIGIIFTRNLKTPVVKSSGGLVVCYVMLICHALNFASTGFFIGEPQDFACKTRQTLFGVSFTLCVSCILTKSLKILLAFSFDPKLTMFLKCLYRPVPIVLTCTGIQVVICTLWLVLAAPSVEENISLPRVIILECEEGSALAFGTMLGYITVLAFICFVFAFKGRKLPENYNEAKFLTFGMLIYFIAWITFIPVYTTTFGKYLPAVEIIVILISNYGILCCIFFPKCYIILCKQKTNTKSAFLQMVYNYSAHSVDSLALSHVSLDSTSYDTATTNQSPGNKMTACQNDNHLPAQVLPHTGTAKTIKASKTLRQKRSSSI
The assay is described as follows: Antagonist activity at mouse GPRC6A receptor expressed in HEK293 cells assessed as inhibition of L-ornithine-induced inositol monophosphate accumulation after 1 hr by FRET assay. The format is functional, cell-based. The procedure, abridged: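 HEK-293T cells transiently co-transfected (Lipofectamine 2000, 48 h before assay) with mouse GPRC6A and Gq(G66D), 1:1, 12,500 cells/well on poly-D-lysine. Cells washed twice in HBSS/HEPES/BSA pH 7.4, then 1 h at 37 °C with compounds (up to 400 µM, 2% DMSO final) plus 500 µM L-ornithine in LiCl Ligand Buffer. IP1 read by HTRF; curves triplicate, ≥3 experiments; relative potency = IC50(reference)/IC50 × 100.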

The target of assay [3] is Metabotropic glutamate receptor 5 (Rattus norvegicus, UniProt P31424). The assay is described as follows: Antagonist activity at rat mGluR5 expressed in CHO cells assessed as inhibition of L-glutamate-induced inositol monophosphate accumulation after 1 hr by FRET assay. The format is functional, cell-based. A digest of the protocol:
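CHO cells stably expressing rat mGluR5, kept in DMEM with 10% dialyzed FBS and 1% L-proline, 37 °C, 5% CO2. After two washes in HBSS/HEPES/BSA pH 7.4, cells were stimulated 1 h at 37 °C with 100 µM L-glutamate and compounds (2% DMSO final) in LiCl Ligand Buffer. IP1 accumulation by HTRF; triplicate curves, ≥3 experiments.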

The target of assay [4] is T3, 5-hydroxytryptamine receptor 2C (Homo sapiens, UniProt P28335).
T3 sequence (P28335 whole entry): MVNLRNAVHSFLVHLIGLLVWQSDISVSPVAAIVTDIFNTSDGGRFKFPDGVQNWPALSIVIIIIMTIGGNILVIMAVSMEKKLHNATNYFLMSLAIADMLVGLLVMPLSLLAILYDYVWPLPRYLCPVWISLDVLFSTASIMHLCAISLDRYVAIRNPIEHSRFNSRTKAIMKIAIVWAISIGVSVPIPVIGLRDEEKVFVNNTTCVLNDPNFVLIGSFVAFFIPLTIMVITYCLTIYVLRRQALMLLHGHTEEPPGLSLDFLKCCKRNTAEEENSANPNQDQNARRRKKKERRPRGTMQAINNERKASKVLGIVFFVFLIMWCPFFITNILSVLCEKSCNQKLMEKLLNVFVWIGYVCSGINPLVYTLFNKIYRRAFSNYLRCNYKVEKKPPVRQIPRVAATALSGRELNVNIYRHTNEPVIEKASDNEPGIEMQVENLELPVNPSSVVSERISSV
The assay is described as follows: Antagonist activity at human 5HT2C receptor expressed in HEK293 cells assessed as inhibition of serotonin-induced inositol monophosphate accumulation after 1 hr by FRET assay. The format is functional, cell-based. The procedure, abridged: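 HEK-293T cells transiently transfected with human 5-HT2C (0.25 µg DNA/well), seeded 12,500/well 48 h before assay. After two HBSS/HEPES/BSA pH 7.4 washes, compounds in 2% DMSO final with 1 µM serotonin in Ligand Buffer (1 mM CaCl2, 1 mM MgCl2, LiCl, pH 7.4) applied 1 h at 37 °C. Lysate IP1 measured by HTRF (665/615 nm ratio vs standard); pIC50 by nonlinear regression, triplicate, ≥3 experiments.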

Assay [5] addresses Muscarinic acetylcholine receptor M3 (Homo sapiens, UniProt P20309). The assay is described as follows: Antagonist activity at human muscarinic M3 receptor expressed in HEK293 cells assessed as inhibition of carbachol-induced inositol monophosphate accumulation after 1 hr by FRET assay. The format is functional, cell-based. The procedure, abridged:
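HEK-293T cells transfected with empty pCIneo to use their native human M3 receptors, 12,500/well, assayed 48 h later. After two HBSS/HEPES/BSA pH 7.4 washes, cells were stimulated 1 h at 37 °C with 1 mM carbachol plus compounds (2% DMSO final) in LiCl-containing Ligand Buffer. IP1 quantified by HTRF against standard; triplicate curves, at least three experiments.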

Assay [6] deals with T4, G-protein coupled receptor family C group 6 member A (Mus musculus) (UniProt Q8K4Z6).
T4 sequence (whole entry): T2 sequence (Q8K4Z6 whole entry)
The assay is described as follows: Relative antagonist potency at mouse GPRC6A receptor expressed in HEK293 cells assessed as L-ornithine-induced inositol monophosphate accumulation after 1 hr by FRET assay relative to 2-[methyl-(2-morpholino-2-oxo-ethyl)amino]-1-(2-phenyl-1H-indol-3-yl)ethanone.

Sequence of Muscarinic acetylcholine receptor M3 (P20309 whole entry): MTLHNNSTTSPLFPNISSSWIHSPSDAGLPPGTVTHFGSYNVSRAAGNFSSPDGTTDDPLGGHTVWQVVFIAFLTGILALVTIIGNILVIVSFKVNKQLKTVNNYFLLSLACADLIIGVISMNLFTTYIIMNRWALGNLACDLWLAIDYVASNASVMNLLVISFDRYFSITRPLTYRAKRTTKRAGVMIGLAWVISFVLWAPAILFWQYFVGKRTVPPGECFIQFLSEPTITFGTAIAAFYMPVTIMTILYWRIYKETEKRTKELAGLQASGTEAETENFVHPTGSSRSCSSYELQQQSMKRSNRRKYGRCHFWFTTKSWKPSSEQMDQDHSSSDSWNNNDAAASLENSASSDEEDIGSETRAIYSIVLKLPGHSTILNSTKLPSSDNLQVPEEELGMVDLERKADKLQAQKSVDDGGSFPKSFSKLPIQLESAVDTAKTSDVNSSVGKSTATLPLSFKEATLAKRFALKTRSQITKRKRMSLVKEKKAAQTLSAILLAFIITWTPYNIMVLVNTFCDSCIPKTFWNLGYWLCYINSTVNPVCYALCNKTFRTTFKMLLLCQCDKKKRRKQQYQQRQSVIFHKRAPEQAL
Sequence of Metabotropic glutamate receptor 5 (P31424 whole entry): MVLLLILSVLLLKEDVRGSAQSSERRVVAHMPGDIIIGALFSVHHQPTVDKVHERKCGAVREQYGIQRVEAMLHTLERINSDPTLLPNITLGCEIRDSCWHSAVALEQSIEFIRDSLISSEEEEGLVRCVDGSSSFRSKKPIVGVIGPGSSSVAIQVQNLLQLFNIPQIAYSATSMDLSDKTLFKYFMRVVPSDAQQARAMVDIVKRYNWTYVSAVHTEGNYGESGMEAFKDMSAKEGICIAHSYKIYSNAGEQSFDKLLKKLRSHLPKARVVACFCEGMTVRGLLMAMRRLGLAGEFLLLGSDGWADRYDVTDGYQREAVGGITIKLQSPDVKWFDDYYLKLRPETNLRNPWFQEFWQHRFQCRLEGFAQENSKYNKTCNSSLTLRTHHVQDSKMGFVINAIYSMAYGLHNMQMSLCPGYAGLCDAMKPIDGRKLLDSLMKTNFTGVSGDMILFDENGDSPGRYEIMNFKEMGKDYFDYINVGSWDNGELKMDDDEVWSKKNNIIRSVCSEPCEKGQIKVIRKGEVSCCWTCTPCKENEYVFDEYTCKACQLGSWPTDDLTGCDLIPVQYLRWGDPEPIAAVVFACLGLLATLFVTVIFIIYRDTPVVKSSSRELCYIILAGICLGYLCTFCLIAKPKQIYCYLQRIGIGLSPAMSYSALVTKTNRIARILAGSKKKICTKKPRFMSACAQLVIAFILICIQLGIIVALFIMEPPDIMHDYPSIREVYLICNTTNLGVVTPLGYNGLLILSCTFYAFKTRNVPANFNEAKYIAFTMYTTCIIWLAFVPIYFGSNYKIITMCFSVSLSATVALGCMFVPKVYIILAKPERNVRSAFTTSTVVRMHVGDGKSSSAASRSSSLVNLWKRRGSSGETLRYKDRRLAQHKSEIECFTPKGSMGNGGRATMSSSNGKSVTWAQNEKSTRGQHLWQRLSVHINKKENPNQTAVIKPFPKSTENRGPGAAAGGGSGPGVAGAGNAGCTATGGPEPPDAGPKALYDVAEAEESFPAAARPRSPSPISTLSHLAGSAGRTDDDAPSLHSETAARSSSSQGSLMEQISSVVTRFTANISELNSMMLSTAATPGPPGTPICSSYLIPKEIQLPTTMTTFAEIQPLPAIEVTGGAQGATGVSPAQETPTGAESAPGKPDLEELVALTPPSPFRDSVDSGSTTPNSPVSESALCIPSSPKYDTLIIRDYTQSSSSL

Take `COc1ccc(-c2[nH]c3ccccc3c2C(=O)CN(C)CC(=O)N2CCOCC2)cc1`: the IC50 – broadly, the concentration that inhibits the measured activity by half – in assay [1] is 56.2 µM; in assay [2], 9.33 µM; in assay [3] it was 41.7 µM; in assay [4], 51.3 µM; in assay [5], 4.17 µM.

`CN(CCc1c(-c2ccccc2)[nH]c2ccccc12)CC(=O)N1CCOCC1`: the Relative potency in assay [6] came to 17. Besides, the IC50 in assay [2] was 132 µM.

For `O=C(CN1CCCC(C(=O)N2CCOCC2)C1)c1c(-c2ccccc2)[nH]c2ccccc12` (centres undefined), the IC50 amounted to 240 µM in assay [1]; 5.5 µM in assay [2]; 263 µM in assay [3]; 209 µM in assay [4]; 51.3 µM in assay [5].

For the compound `CN(CC(=O)c1c(-c2ccco2)[nH]c2ccccc12)CC(=O)N1CCOCC1`, the Relative potency in assay [6] was 9. Also, the IC50 in assay [2] was 248 µM.

Regarding `CN(CC(=O)N1CCOCC1)C(=O)c1c(-c2ccccc2)[nH]c2ccccc12`, the Relative potency in assay [6] is < 6. Moreover, the IC50 in assay [2] is > 400 µM.

For the compound `CN(CC(=O)c1c(-c2ccc(F)cc2)[nH]c2ccccc12)CC(=O)N1CCOCC1`, the Relative potency in assay [6] was found to be 103. Further, the IC50 in assay [2] came to 21.3 µM.

Consider `CN(CC(=O)c1c(-c2ccccc2)[nH]c2ccc(F)cc12)CC(=O)N1CCOCC1`, for which the Relative potency in assay [6] turned out to be 55. Also, the IC50 in assay [2] came out at 39.8 µM.

For `CN(CCN1CCOCC1)CC(=O)c1c(-c2ccccc2)[nH]c2ccccc12`, the IC50 in assay [1] stood at 347 µM; in assay [2] it was 6.17 µM; in assay [3] it was 269 µM; in assay [4] it was 269 µM; in assay [5] it was 58 µM.

For `O=C(CNCC(=O)N1CCOCC1)c1c(-c2ccccc2)[nH]c2ccccc12`, the Relative potency in assay [6] came to 9. Moreover, the IC50 in assay [2] stood at 256 µM.

With `COc1ccc2[nH]c(-c3ccccc3)c(C(=O)CN(C)CC(=O)N3CCOCC3)c2c1`, the Relative potency in assay [6] turned out to be 33. In addition, the IC50 in assay [2] came out at 66.1 µM.

With `CN(CC(=O)c1c(-c2ccccc2)[nH]c2ccccc12)CC(=O)N1CCCC1`, in assay [6], the Relative potency is 38. The IC50 in assay [2] worked out at 57.3 µM.

Take `CN(CC(=O)c1c(CO)[nH]c2ccccc12)CC(=O)N1CCOCC1`: the Relative potency in assay [6] is < 6. Further, the IC50 in assay [2] was > 400 µM.

Regarding `CN(CC(=O)N1CCOCC1)CC(O)c1c(-c2ccccc2)[nH]c2ccccc12` (centres undefined), the Relative potency in assay [6] was < 6. Besides, the IC50 in assay [2] was > 400 µM.

On to `CN(CC(=O)c1c[nH]c2ccccc12)CC(=O)N1CCOCC1`, for which the Relative potency in assay [6] was < 6. For the same compound, the IC50 in assay [2] is > 400 µM.

As for `CN(CC(=O)c1c(-c2ccccc2)[nH]c2ccc(CC(=O)N(C)C)cc12)CC(=O)N1CCOCC1`, in assay [6], the Relative potency is < 6. Also, in assay [2], the IC50 was > 400 µM.

In the case of `CN(CC(=O)c1c(-c2ccccc2)[nH]c2ccccc12)CC(=O)N1CCOCC1`, the IC50 in assay [1] was found to be 316 µM; in assay [2], 21.9 µM; in assay [3] it was 224 µM; in assay [4] it was 214 µM; in assay [5], 27.5 µM.
